Tests used:
Hepatitis C virus [1] = test: Inhibition of Hepatitis C virus 1b J4 recombinant NS5B Cdelta 21 RNA dependent RNA polymerase overexpressed in Escherichia coli BL21 (DE3) assessed as [alpha-33P]UTP incorporation by RdRp primer-independent transcription assay; parameters: species or system Hepatitis C virus subtype 1b
In short: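 De novo (primer-independent) RdRp assay: 190 nM NS5BΔ21 (1b J4) with 86 nM HCV 3′ UTR template RNA, 0.5 mM each ATP/GTP/CTP, 10 μM UTP plus [α-³³P]UTP, in 20 mM Tris-HCl pH 7.5, 1 mM DTT, 5 mM MgCl₂, 20 mM NaCl. Incubated 2 h at room temperature, stopped with EDTA/tRNA, TCA-precipitated on filters, and scintillation-counted. Quadruplicate.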

Hepatitis C virus [2] = test: Antiviral activity against Hepatitis C virus 1b infected in human HuH7 cells assessed as inhibition of viral replication after 3 days by luciferase reporter assay; assay type: functional, organism-based, Hepacivirus hominis, genotype 1b, Huh-7; settings: huh-7
In short: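 HCV 1b subgenomic luciferase reporter replicon (clone ET) cells, 2,500 per well, were exposed to a nine-point 1/4 dilution series for 3 days. Replication was read as luciferase activity. Values are means ± SD from 2 to 23 independent experiments run in quadruplicate.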

MT4 = test: Cytotoxicity against LTR-Luc transfected human MT4 cells […] after 3 days by ATPLite assay; assay type: cell-based; settings: mt4, 72 h, 72 h
Hepatitis C virus [3] = test: Non competitive inhibition of Hepatitis C virus 1b J4 recombinant NS5B Cdelta 21 RNA dependent RNA polymerase overexpressed in Escherichia coli BL21 (DE3) in presence of radiolabeled 20 nM GTP; parameters: species or system Hepatitis C virus subtype 1b
In short: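 Primer-dependent RdRp assay using purified C-terminally truncated NS5BΔ21 (genotype 1b J4) expressed in E. coli BL21(DE3). Enzyme was incubated with a poly(rC)/oligo(rG13) template, radiolabeled GTP at 20 nM, and a range of inhibitor concentrations. IC50 was derived by nonlinear regression of the dose-response curves. The run was done once in quadruplicate, reported as means ± SEM.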

Hepatitis C virus [4] = test: Non competitive inhibition of Hepatitis C virus 1b J4 recombinant NS5B Cdelta 21 RNA dependent RNA polymerase overexpressed in Escherichia coli BL21 (DE3) in presence of radiolabeled 200 uM GTP
Hepatitis C virus [5] = test: Inhibition of Hepatitis C virus 1b J4 recombinant NS5B Cdelta 21 RNA dependent RNA polymerase overexpressed in Escherichia coli BL21 (DE3) by RdRp primer-dependent transcription assay; parameters: species or system Hepatitis C virus subtype 1b
[6] = Cytotoxicity against CMV-Luc transfected human HuH7 cells after 5 days; assay type: cell-based, Huh-7; settings: huh-7, 120 h, 120 h

SMILES: CC(=O)N1c2ccccc2NC2=C(C(=O)CC(C)(C)C2)C1c1ccc(OCc2ccccc2)c(Cl)c1 (single isomer, unassigned; 4a)
- IC50 (Hepatitis C virus [1]): 0.9 µM
- EC50 (Hepatitis C virus [2]): 1.9 µM
- CC50 (MT4): 16.4 µM
- IC50 (Hepatitis C virus [3]): 1 µM
- IC50 (Hepatitis C virus [4]): 1.3 µM
- IC50 (Hepatitis C virus [5]): 1 µM
- CC50 [6]: > 32 µM

— ChEMBL document CHEMBL1671641, “1,5-benzodiazepines, a novel class of hepatitis C virus polymerase nonnucleoside inhibitors” (Antimicrob Agents Chemother, 2008)
